Results reported in ChEMBL document CHEMBL1147142, “Novel 3-O-glycosyl-3-demethylthiocolchicines as ligands for glycine and gamma-aminobutyric acid receptors” (J Med Chem, 2007).

Assays:
Type in all cases: cell membranes, Membrane
[1] = Displacement of [3H]strychnine from glycine receptor in rat spinal cord synaptosomal membranes
Outline: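 Rat spinal cord synaptosomal membranes (stored at -80 °C, used within 2 weeks; 0.2-0.4 mg protein per 1.2 mL) incubated 10 min at 4 °C with 2 nM [3H]strychnine plus increasing concentrations of competitor in 50 mM sodium-potassium phosphate, pH 7.1. Rapid glass-fiber filtration, 0.15 M NaCl rinse. Nonspecific binding with 0.1 mM unlabeled strychnine. Triplicate points; IC50 from mean of three independent curves.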

[2] = Displacement of [3H]muscimol from GABAA receptor in Sprague-Dawley rat cerebral cortex membranes
[3] = Displacement of [3H]muscimol from GABAA receptor in Sprague-Dawley rat spinal cord brainstem membranes

SMILES | IC50 [1] [µM] | IC50 [2] [µM] | IC50 [3] [µM]
COc1c(O[C@@H]2O[C@H](CI)[C@@H](O)[C@H](O)[C@H]2O)cc2c(c1OC)-c1ccc(SC)c(=O)cc1[C@@H](NC(C)=O)CC2 | > 100 | 17.3 | 8
COc1c(O[C@@H]2O[C@H](C)[C@@H](O)[C@H](O)[C@H]2O)cc2c(c1OC)-c1ccc(SC)c(=O)cc1[C@@H](NC(C)=O)CC2 | 1.9 | 6.2 | 3.5
COc1c(O[C@@H]2O[C@H](CF)[C@@H](O)[C@H](O)[C@H]2O)cc2c(c1OC)-c1ccc(SC)c(=O)cc1[C@@H](NC(C)=O)CC2 | 1.3 | 3.8 | 2
COc1c(O[C@@H]2O[C@H](CN=[N+]=[N-])[C@@H](O)[C@H](O)[C@H]2O)cc2c(c1OC)-c1ccc(SC)c(=O)cc1[C@@H](NC(C)=O)CC2 | 4.3 | 7.8 | 8.2
NCC(=O)O [GLYCINE] | 15.8 |  | 
O=C1C[C@@H]2OCC=C3CN4CC[C@]56c7ccccc7N1[C@H]5[C@H]2[C@H]3C[C@H]46 [STRYCHNINE] | 0.014 |  | 
COc1c(O[C@@H]2O[C@H](CO)[C@@H](O)[C@H](O)[C@H]2O)cc2c(c1OC)-c1ccc(SC)c(=O)cc1[C@@H](NC(C)=O)CC2 [THIOCOLCHICOSIDE] | 1.5 | 3.4 | 1.9
